From ChEMBL document CHEMBL2021810, “Synthesis, anticancer activities, and cellular uptake studies of lipophilic derivatives of doxorubicin succinate” (J Med Chem, 2012)
The source made the active and inactive calls. No cut-off for these calls is given here.

Tests used:
CCRF-CEM [1] = assay: Inhibition of cell proliferation of human CCRF-CEM cells after 96 hrs by CellTiter assay; format: functional, cell-based
MDA-MB-468 [2] = assay: Inhibition of cell proliferation of human MDA-MB-468 cells at 1 uM after 120 hrs by CellTiter assay; format: functional; details: MDA-MB-468, 120 h
[3] = Drug uptake in doxorubicin-resistant human SKOV3 cell nucleus at 5 uM after 1 hr by confocal microscopic analysis; format: ADME, cell-based; details: sk-ov-3, 1 h
Outline: (§1)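 Coverslip-grown SK-OV-3 cells (seeded overnight, EMEM) treated with 5 μM compound in opti-MEM for 1 h at 37 °C, PBS-washed three times, mounted and imaged by laser scanning confocal microscopy using rhodamine and phase contrast channels for Dox fluorescence.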

[4] = Cellular uptake in doxorubicin-resistant human SKOV3 cells at 5 uM incubated for 1 hr followed by incubation with fresh media for 24 hrs measured by confocal microscopic analysis; format: ADME, cell-based, Cytoplasm; details: sk-ov-3, 1 h
Outline: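 SK-OV-3 cells seeded overnight on coverslips in EMEM, exposed to 5 μM compound in opti-MEM for 1 h at 37 °C, washed, then kept in fresh serum-containing medium 24 h; PBS-washed and imaged by laser scanning confocal microscopy, rhodamine and phase contrast channels.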

SK-OV-3 [5] = assay: Cytotoxicity against human SKOV3 cells at 10 uM incubated for 2 hrs followed by incubation in compound-free medium for 72 hrs by MTT assay; format: functional
Outline: (§2)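 SK-OV-3 cells plated overnight at 5000 cells/well; exposed to compound (up to 10 μM), then medium replaced with drug-free medium for 72 h; MTT added 2 h, formazan read at 490 nm; % cytotoxicity = (OD untreated − OD treated)/OD untreated × 100.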

SK-OV-3 [6] = assay: Cytotoxicity against human SKOV3 cells after 48 hrs; format: functional, cell-based; details: SK-OV-3, 48 h
[7] = target: DNA topoisomerase 2-alpha (Homo sapiens) (UniProt P11388); details: 5 uM
CCRF-CEM [8] = assay: Inhibition of cell proliferation of human CCRF-CEM cells at 1 uM after 96 to 120 hrs by CellTiter assay; format: functional
HT-29 [9] = assay: Inhibition of cell proliferation of human HT-29 cells at 1 uM after 96 to 120 hrs by CellTiter assay; format: functional
MDA-MB-468 [10] = assay: Inhibition of cell proliferation of human MDA-MB-468 cells at 1 uM after 96 to 120 hrs by CellTiter assay; format: functional
MDA-MB-361 [11] = assay: Inhibition of cell proliferation of human MDA-MB-361 cells at 1 uM after 96 to 120 hrs by CellTiter assay; format: functional
SK-OV-3 [12] = assay: Inhibition of cell proliferation of human SKOV3 cells at 1 uM after 96 to 120 hrs by CellTiter assay; format: functional
CCRF-CEM [13] = assay: Inhibition of cell proliferation of human CCRF-CEM cells at 1 uM by CellTiter assay; format: functional, cell-based; details: TDE = time-dependent effect
HT-29 [14] = assay: Inhibition of cell proliferation of human HT-29 cells at 1 uM by CellTiter assay; format: functional, cell-based; details: TDE = time-dependent effect
MDA-MB-468 [15] = assay: Inhibition of cell proliferation of human MDA-MB-468 cells at 1 uM by CellTiter assay; format: functional, cell-based; details: TDE = time-dependent effect
MDA-MB-361 [16] = assay: Inhibition of cell proliferation of human MDA-MB-361 cells at 1 uM by CellTiter assay; format: functional, cell-based; details: TDE = time-dependent effect
SK-OV-3 [17] = assay: Inhibition of cell proliferation of human SKOV3 cells at 1 uM by CellTiter assay; format: functional, cell-based; details: TDE = time-dependent effect
CCRF-CEM [18] = assay: Growth inhibition of human CCRF-CEM cells at 1 uM after 96 hrs by CellTiter assay; format: functional, cell-based
HT-29 [19] = assay: Growth inhibition of human HT-29 cells at 1 uM after 96 hrs by CellTiter assay; format: functional, cell-based
MDA-MB-468 [20] = assay: Growth inhibition of human MDA-MB-468 cells at 1 uM after 96 hrs by CellTiter assay; format: functional, cell-based
MDA-MB-361 [21] = assay: Growth inhibition of human MDA-MB-361 cells at 1 uM after 96 hrs by CellTiter assay; format: functional, cell-based
SK-OV-3 [22] = assay: Growth inhibition of human SKOV3 cells at 1 uM after 96 hrs by CellTiter assay; format: functional, cell-based
[23] = target: DNA topoisomerase 2-alpha (Homo sapiens) (UniProt P11388); assay: Inhibition of topoisomerase 2-mediated KDNA decatenation at 25 uM after 30 mins by gel electrophoretic analysis
Outline: (§3)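 Eukaryotic Topo II decatenation of kDNA (0.1 μg) in Tris-HCl 50 mM pH 8.0, NaCl 150 mM, MgCl2 10 mM, DTT 0.5 mM, ATP 2 mM with compound at 1–25 μM final, 30 min at 37 °C; stopped with sarkosyl buffer; products resolved on 1% agarose with ethidium bromide.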

SK-OV-3 [24] = assay: Cellular uptake in doxorubicin-resistant human SKOV3 cells at 5 uM after 30 mins by FACS analysis relative to doxorubicin; format: ADME, cell-based; details: sk-ov-3, 0.5 h
Outline: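 SK-OV-3 cells plated overnight in EMEM (2 × 10^5 cells/well); compound 5 μM added in opti-MEM, 30 min at 37 °C; cells trypsinized, PBS-washed, analysed by flow cytometry on FL2 channel; mean fluorescence of 10000 cells; triplicate.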

[25] = Drug uptake in doxorubicin-resistant human SKOV3 cell cytoplasm at 5 uM after 1 hr by confocal microscopic analysis; format: ADME, cell-based; details: sk-ov-3, 1 h; outline: as §1
SK-OV-3 [26] = assay: Cytotoxicity against human SKOV3 cells at 10 uM incubated for 1 hr followed by incubation in compound-free medium for 72 hrs by MTT assay; format: functional; outline: as §2
SK-OV-3 [27] = assay: Cytotoxicity against human SKOV3 cells at 5 to 10 uM by MTT assay relative to doxorubicin; format: functional; outline: as §2
[28] = target: DNA topoisomerase 2-alpha (Homo sapiens) (UniProt P11388); assay: Inhibition of topoisomerase 2-mediated KDNA decatenation at 15 to 20 uM after 30 mins by gel electrophoretic analysis; outline: as §3
[29] = Chemical stability of the compound in pH 8, reaction buffer containing Tris-HCl, NaCl, MgCl2, dithiothreitol and ATP; format: physicochemical
Outline: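 Compound held in Topo II reaction buffer (Tris-HCl 50 mM pH 8.0, NaCl 150 mM, MgCl2 10 mM, DTT 0.5 mM, ATP 2 mM) without enzyme; hydrolysis followed by HPLC.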

[30] = Half life in fetal bovine serum at 1 mM by HPLC analysis; format: ADME, cell-free, Bos taurus; details: cattle
Outline: (§4)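 Compound (50 μL of 1 mM DMSO stock) incubated in 1 mL of 100% FBS or PBS pH 7.0 at 37 °C with shaking; aliquots taken from 10 min to 96 h, diluted with water, analysed by HPLC at 490 nm; peak areas give % remaining and % released Dox.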

[31] = Half life in PBS at 1 mM by HPLC analysis; format: physicochemical; outline: as §4
CCRF-CEM [32] = assay: Drug metabolism in human CCRF-CEM cells assessed as doxorubicin formation at 1 uM by HPLC analysis; format: ADME, cell-based; details: TDE = time-dependent effect
Outline: (§5)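 CCRF-CEM cells grown in serum-free RPMI, exposed to 1 μM compound 4 h at 37 °C, then moved to drug-free serum-free RPMI for set times; pellets washed with ice-cold PBS, extracted with methanol/chloroform/isopropanol (4:3:1), filtered; parent and released Dox quantified by HPLC at 490 nm.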

[33] = Drug metabolism in human CCRF-CEM cells assessed as compound hydrolysis at 1 uM after 12 hrs by HPLC analysis; format: ADME, cell-based; details: read-out: Drug metabolism; outline: as §5
[34] = Drug metabolism in human CCRF-CEM cells assessed as compound hydrolysis at 1 uM after 48 hrs by HPLC analysis; format: ADME, cell-based; details: read-out: Drug metabolism; outline: as §5
SK-OV-3 [35] = assay: Cytotoxicity against human SKOV3 cells at > = 100 nM after 72 hrs by MTT assay; format: functional, cell-based; outline: as §2
Serum = assay: Binding affinity to serum proteins in fetal bovine serum at 1 mM; format: ADME, cell-free, Bos taurus; details: cattle, 1000 µM
[36] = Drug metabolism in fetal bovine serum assessed as compound hydrolysis at 1 uM after 12 hrs by HPLC analysis
[37] = Drug metabolism in fetal bovine serum assessed as compound hydrolysis at 1 uM after 48 hrs by HPLC analysis

Sequence of DNA topoisomerase 2-alpha (Homo sapiens) (P11388 whole entry): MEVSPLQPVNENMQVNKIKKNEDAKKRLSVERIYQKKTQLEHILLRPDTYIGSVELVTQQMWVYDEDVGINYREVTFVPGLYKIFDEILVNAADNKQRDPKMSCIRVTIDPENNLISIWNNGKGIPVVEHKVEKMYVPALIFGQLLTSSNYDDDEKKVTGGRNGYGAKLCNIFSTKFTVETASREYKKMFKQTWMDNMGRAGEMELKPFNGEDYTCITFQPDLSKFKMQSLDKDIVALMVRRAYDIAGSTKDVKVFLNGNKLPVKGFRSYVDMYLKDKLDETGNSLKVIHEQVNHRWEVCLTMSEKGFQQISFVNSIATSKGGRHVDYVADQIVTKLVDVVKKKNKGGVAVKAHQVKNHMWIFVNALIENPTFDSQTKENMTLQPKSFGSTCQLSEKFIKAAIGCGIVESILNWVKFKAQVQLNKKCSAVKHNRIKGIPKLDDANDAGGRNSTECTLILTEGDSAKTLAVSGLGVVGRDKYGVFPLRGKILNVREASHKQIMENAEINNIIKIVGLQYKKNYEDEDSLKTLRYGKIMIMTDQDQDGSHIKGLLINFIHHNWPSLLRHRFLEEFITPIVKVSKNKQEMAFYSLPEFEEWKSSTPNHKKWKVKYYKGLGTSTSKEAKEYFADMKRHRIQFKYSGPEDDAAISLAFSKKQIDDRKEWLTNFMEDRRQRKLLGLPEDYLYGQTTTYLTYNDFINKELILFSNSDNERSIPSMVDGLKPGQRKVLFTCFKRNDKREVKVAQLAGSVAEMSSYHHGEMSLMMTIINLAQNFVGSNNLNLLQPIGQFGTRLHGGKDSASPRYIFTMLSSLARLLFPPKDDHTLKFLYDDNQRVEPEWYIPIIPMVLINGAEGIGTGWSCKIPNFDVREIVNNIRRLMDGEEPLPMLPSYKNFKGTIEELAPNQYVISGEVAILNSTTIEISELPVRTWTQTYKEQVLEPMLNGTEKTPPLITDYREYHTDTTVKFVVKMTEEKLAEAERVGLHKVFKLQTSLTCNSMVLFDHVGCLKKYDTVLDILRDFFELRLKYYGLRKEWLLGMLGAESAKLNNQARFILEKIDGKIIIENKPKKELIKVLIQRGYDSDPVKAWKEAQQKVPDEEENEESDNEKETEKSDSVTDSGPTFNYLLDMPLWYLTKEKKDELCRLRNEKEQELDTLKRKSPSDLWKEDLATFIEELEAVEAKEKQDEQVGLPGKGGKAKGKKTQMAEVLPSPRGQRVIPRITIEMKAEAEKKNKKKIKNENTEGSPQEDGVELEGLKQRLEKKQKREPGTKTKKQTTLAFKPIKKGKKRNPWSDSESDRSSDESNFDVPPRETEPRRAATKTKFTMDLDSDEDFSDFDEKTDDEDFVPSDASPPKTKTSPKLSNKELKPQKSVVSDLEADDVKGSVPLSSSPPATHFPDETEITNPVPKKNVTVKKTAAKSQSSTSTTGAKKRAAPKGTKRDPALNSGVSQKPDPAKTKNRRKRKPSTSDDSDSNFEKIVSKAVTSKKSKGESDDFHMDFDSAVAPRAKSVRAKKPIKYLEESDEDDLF

Compound	IC50 (CCRF-CEM [1]) [nM]	inhibition at 1 µM (CCRF-CEM [8]) [%]	inhibition at 1 µM (HT-29 [9]) [%]	inhibition at 1 µM (MDA-MB-468 [10]) [%]	inhibition at 1 µM (MDA-MB-361 [11]) [%]	inhibition at 1 µM (SK-OV-3 [12]) [%]	inhibition (CCRF-CEM [13])	inhibition (HT-29 [14])	inhibition (MDA-MB-468 [15])	inhibition (MDA-MB-361 [16])	inhibition (SK-OV-3 [17])	growth inhibition (GI) (CCRF-CEM [18])	growth inhibition (GI) (HT-29 [19])	growth inhibition (GI) (MDA-MB-468 [20])	growth inhibition (GI) (MDA-MB-361 [21])	growth inhibition (GI) (SK-OV-3 [22])	also measured
COc1cccc2c1C(=O)c1c(O)c3c(c(O)c1C2=O)C[C@@](O)(C(=O)CO)C[C@@H]3O[C@H]1C[C@H](N)[C@H](O)[C@H](C)O1 [DOXORUBICIN]	45																inhibition at 1 µM (MDA-MB-468 [2]): 69.1%; Drug uptake [3]: Active; Drug uptake [4]: Not Active; Activity (SK-OV-3 [5]): 51.5%; IC50 (SK-OV-3 [6]): 5000 nM; inhibition [7]: Active
COc1cccc2c1C(=O)c1c(O)c3c(c(O)c1C2=O)C[C@@](O)(C(=O)COC(=O)CCC(=O)O)C[C@@H]3O[C@H]1C[C@H](N)[C@H](O)[C@H](C)O1	75	69	60	49	66	54	tde	tde	tde	tde	tde	Active	Active	Active	Active	Active	
CCCCCCCCCCCCCCCC(=O)N[C@H]1C[C@H](O[C@H]2C[C@](O)(C(=O)CO)Cc3c(O)c4c(c(O)c32)C(=O)c2c(OC)cccc2C4=O)O[C@@H](C)[C@H]1O																	inhibition [23]: inactive
CCCCCCCCCCCCCCOC(=O)CCC(=O)OCC(=O)[C@]1(O)Cc2c(O)c3c(c(O)c2[C@@H](O[C@H]2C[C@H](N)[C@H](O)[C@H](C)O2)C1)C(=O)c1c(OC)cccc1C3=O	75	69	60	49	66	54	tde	tde	tde	tde	tde	Active	Active	Active	Active	Active	
CCCCCCCCCCCCCCNC(=O)CCC(=O)OCC(=O)[C@]1(O)Cc2c(O)c3c(c(O)c2[C@@H](O[C@H]2C[C@H](N)[C@H](O)[C@H](C)O2)C1)C(=O)c1c(OC)cccc1C3=O	77	69	60	49	66	54	tde	tde	tde	tde	tde	Active	Active	Active	Active	Active	inhibition at 1 µM (MDA-MB-468 [2]): 70.2%; fold change (FC) (SK-OV-3 [24]): 3; Drug uptake [25]: Active; Drug uptake [4]: Active; Activity (SK-OV-3 [26]): 67.1%; fold change (FC) (SK-OV-3 [27]): 1.4; inhibition [28]: Active; Stability [29]: Stable; half-life at 1000 µM [30]: 8.3 h; half-life at 1000 µM [31]: 19.3 h; Drug metabolism (CCRF-CEM [32]): tde; metabolised at 12 h, 1 µM [33]: > 75%; metabolised at 48 h, 1 µM [34]: 98%; Activity (SK-OV-3 [35]): Active; PB (Serum): Not Active; metabolised at 12 h, 1 µM [36]: 20%; metabolised at 48 h, 1 µM [37]: 30%
CCCCCCCCCCCCCCCCNC(=O)CCC(=O)OCC(=O)[C@]1(O)Cc2c(O)c3c(c(O)c2[C@@H](O[C@H]2C[C@H](N)[C@H](O)[C@H](C)O2)C1)C(=O)c1c(OC)cccc1C3=O	75	69	60	49	66	54	tde	tde	tde	tde	tde	Active	Active	Active	Active	Active	

More lines, main results first:

IC50 (CCRF-CEM [1]) [nM]	Compound	inhibition at 1 µM (CCRF-CEM [8]) [%]	inhibition at 1 µM (HT-29 [9]) [%]	inhibition at 1 µM (MDA-MB-468 [10]) [%]	inhibition at 1 µM (MDA-MB-361 [11]) [%]	inhibition at 1 µM (SK-OV-3 [12]) [%]	inhibition (CCRF-CEM [13])	inhibition (HT-29 [14])	inhibition (MDA-MB-468 [15])	inhibition (MDA-MB-361 [16])	inhibition (SK-OV-3 [17])	growth inhibition (GI) (CCRF-CEM [18])	growth inhibition (GI) (HT-29 [19])	growth inhibition (GI) (MDA-MB-468 [20])	growth inhibition (GI) (MDA-MB-361 [21])	growth inhibition (GI) (SK-OV-3 [22])	also measured
75	CCCCCCCCCCCCNC(=O)CCC(=O)OCC(=O)[C@]1(O)Cc2c(O)c3c(c(O)c2[C@@H](O[C@H]2C[C@H](N)[C@H](O)[C@H](C)O2)C1)C(=O)c1c(OC)cccc1C3=O	69	60	49	66	54	tde	tde	tde	tde	tde	Active	Active	Active	Active	Active	
75	CCCCCCCCCCNC(=O)CCC(=O)OCC(=O)[C@]1(O)Cc2c(O)c3c(c(O)c2[C@@H](O[C@H]2C[C@H](N)[C@H](O)[C@H](C)O2)C1)C(=O)c1c(OC)cccc1C3=O	69	60	49	66	54	tde	tde	tde	tde	tde	Active	Active	Active	Active	Active	
